Results taken from ChEMBL document CHEMBL1135527, “Synthesis and evaluation of 2'-substituted 4-(4'-carboxy- or 4'-carboxymethylbenzylidene)-N-acylpiperidines: highly potent and in vivo active steroid 5alpha-reductase type 2 inhibitors” (J Med Chem, 2002).
pIC50: −log10 of the molar value.

Key:
[1] = molecular target: T1, 3-oxo-5-alpha-steroid 4-dehydrogenase 1 (Homo sapiens) (UniProt P18405); assay: Inhibition of Steroid 5-alpha-reductase type I of human DU 145 prostatic tumor cell line, at 10 uM
T1 sequence (whole entry): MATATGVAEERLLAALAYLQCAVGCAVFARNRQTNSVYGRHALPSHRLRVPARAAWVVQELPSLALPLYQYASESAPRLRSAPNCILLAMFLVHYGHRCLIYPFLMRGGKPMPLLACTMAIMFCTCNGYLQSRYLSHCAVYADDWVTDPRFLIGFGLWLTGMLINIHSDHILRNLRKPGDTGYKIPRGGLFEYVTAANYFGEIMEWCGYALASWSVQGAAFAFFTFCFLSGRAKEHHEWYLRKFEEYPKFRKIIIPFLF
Summary of the method: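 Intact DU145 cells (type 1 source) seeded at 180 000/well and left to adhere overnight. Compound added in DMSO to complete medium, then 6 h at 37 °C in 5% CO2 with [³H]androstenedione, 5 nM. Medium extracted twice with ether, steroids separated by radio-HPLC. Product formed expressed as % of triplicate no-inhibitor controls; screened at 10 μM.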

[2] = molecular target: T2, 3-oxo-5-alpha-steroid 4-dehydrogenase 1 (Rattus norvegicus, UniProt P24008); assay: Inhibition of Steroid 5-alpha-reductase type I from rat ventral prostate (RVP); assay type: tissue-based, Prostate gland
T2 sequence (P24008 whole entry): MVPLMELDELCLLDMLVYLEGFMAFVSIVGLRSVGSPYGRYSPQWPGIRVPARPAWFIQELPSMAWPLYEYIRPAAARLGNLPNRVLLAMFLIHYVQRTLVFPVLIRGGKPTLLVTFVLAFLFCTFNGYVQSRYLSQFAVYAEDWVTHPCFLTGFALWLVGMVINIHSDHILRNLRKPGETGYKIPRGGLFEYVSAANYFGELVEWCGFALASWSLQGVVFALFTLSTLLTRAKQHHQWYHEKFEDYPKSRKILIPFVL
Summary of the method: (§1)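 Rat ventral prostate 105000g pellet made in 20 mM phosphate pH 6.6 with […] and 1 mM DTT at 0–4 °C. About 250 μg protein incubated 30 min at 37 °C in 40 mM phosphate pH 6.6 with 200 μM NADPH, 0.21 μM [1,2-³H]testosterone and 2% DMSO. Ether extraction, radio-HPLC of T and DHT. % inhibition at 10 μM or IC50; duplicates.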

[3] = molecular target: T3, 3-oxo-5-alpha-steroid 4-dehydrogenase 2 (Homo sapiens, UniProt P31213); assay: Inhibition of Steroid 5-alpha-reductase type 2 from human benign prostatic hyperplasia (BPH) tissue
T3 sequence (P31213 whole entry): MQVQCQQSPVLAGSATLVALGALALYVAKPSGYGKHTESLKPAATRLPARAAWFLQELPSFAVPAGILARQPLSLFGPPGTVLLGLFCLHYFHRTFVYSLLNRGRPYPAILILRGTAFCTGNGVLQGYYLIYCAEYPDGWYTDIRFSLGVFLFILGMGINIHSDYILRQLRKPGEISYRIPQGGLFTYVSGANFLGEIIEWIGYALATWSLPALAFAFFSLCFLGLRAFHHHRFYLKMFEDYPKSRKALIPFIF
Summary of the method: (§2)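 Human BPH prostate 105000g pellet (nuclei, mitochondria, microsomes) prepared in citrate buffer pH 5.5. Incubation of about 125 μg protein for 30 min at 37 °C in 40 mM citrate pH 5.5 with 100 μM NADPH, 0.21 μM [1,2-³H]testosterone and 2% DMSO. Reaction stopped with NaOH, steroids extracted with ether, T/DHT separated by radio-HPLC. Single 10 μM test or IC50; duplicates.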

[4] = molecular target: T4, 3-oxo-5-alpha-steroid 4-dehydrogenase 2 (Rattus norvegicus, UniProt P31214); assay: (§3) Inhibition of Steroid 5-alpha-reductase type 2 of rat ventral prostate (RVP); assay type: tissue-based, Prostate gland
T4 sequence (P31214 whole entry): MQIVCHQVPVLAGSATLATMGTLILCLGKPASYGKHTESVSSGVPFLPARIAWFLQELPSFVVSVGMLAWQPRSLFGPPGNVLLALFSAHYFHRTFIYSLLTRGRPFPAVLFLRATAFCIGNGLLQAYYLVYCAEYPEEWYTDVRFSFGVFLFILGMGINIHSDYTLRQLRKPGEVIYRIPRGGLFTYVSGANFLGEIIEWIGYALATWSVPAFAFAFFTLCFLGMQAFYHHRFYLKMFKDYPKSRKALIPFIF
Summary of the method: (§4)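 Type 2 source: rat ventral prostate homogenized in citrate buffer pH 5.5, 105000g pellet. About 250 μg protein incubated 30 min at 37 °C in 40 mM citrate pH 5.5 with 200 μM NADPH, 0.21 μM [1,2-³H]testosterone and 2% DMSO. NaOH stop, ether extraction, radio-HPLC of T/DHT. Result given as % inhibition at 10 μM or IC50, run in duplicate.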

[5] = molecular target: T5, 3-oxo-5-alpha-steroid 4-dehydrogenase 1 (Rattus norvegicus) (UniProt P24008); assay: Inhibition of Steroid 5-alpha-reductase type I of rat ventral prostate (RVP); assay type: tissue-based; set-up: concentration or dose not given beside the values; conditions: Prostate gland, concentration not given here; summary of the method: as §1
T5 sequence (whole entry): T2 sequence (P24008 whole entry)

[6] = molecular target: T6, 3-oxo-5-alpha-steroid 4-dehydrogenase 2 (Rattus norvegicus) (UniProt P31214); assay: as §3; set-up: concentration or dose not given beside the values; conditions: Prostate gland, concentration not given here; summary of the method: as §4
T6 sequence (whole entry): T4 sequence (P31214 whole entry)

[7] = molecular target: T7, 3-oxo-5-alpha-steroid 4-dehydrogenase 2 (Homo sapiens) (UniProt P31213); assay: Percent of inhibition at 10 benign prostatic hyperplasia (BPH) tissue; conditions: concentration not given here; summary of the method: as §2
T7 sequence (whole entry): T3 sequence (P31213 whole entry)

[8] = molecular target: 3-oxo-5-alpha-steroid 4-dehydrogenase 2 (Homo sapiens, UniProt P31213); assay: In vitro inhibitory activity against Steroid 5-alpha-reductase type 2 of human benign prostatic hyperplasia (BPH) tissue; summary of the method: as §2
Rattus norvegicus [9] = assay: Mean percentage of inhibition of the T-induced hypertrophic response was calculated according to the equation %inhibition = 100 x (Ct-D)/(Ct-Cc) at a dose 1 mg/kg by subcutaneous administration; assay type: functional; conditions: sc
Summary of the method: (§5)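 Male rats castrated at 21 days old by scrotal incision under ether anaesthesia; eight groups of eight. One week later, testosterone propionate 1 mg/kg and test agent or vehicle in oil given once daily for 4 days. Testosterone and test agent were given by separate sc injections, or the test agent was given orally. Test doses 11.3–12.2 mg/kg, 10 times equimolar to finasteride 1 mg/kg.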

Rattus norvegicus [10] = assay: In vivo ventral prostate weights in juvenile castrated rats treated with testosterone propionate (11.3 mg/kg) + compound, by subcutaneous administration; assay type: functional, Prostate gland
Rattus norvegicus [11] = assay: In vivo ventral prostate weights in juvenile castrated rats treated with testosterone propionate (11.3 mg/kg) compound, by subcutaneous administration; assay type: functional, Prostate gland; summary of the method: as §5
Rattus norvegicus [12] = assay: Mean percentage of inhibition of the T-induced hypertrophic response was calculated according to the equation %inhibition = 100 x (Ct-D)/(Ct-Cc) at a dose 11.3 mg/kg by oral administration; assay type: functional; summary of the method: as §5
Rattus norvegicus [13] = assay: In vivo ventral prostate weights in juvenile castrated rats treated with testosterone propionate (11.3 mg/kg) compound, by oral administration; assay type: functional, Prostate gland; summary of the method: as §5
Rattus norvegicus [14] = assay: Mean percentage of inhibition of the T-induced hypertrophic response was calculated according to the equation %inhibition = 100 x (Ct-D)/(Ct-Cc) at a dose 11.3 mg/kg by subcutaneous administration; assay type: functional; conditions: sc; summary of the method: as §5

Structure (SMILES)	inhibition [1]	pIC50 [2]	pIC50 [3]	pIC50 [4]	inhibition [5]	inhibition [6]	further results
O=C(O)c1ccc(C=C2CCN(C(=O)C34CC5CC(CC(C5)C3)C4)CC2)cc1	44%	5.25	6.59	5.60	–	–	–
O=C(O)c1ccc(C=C2CCN(C(=O)CC(c3ccccc3)c3ccccc3)CC2)cc1	8%	5.80	5.96	6.06	–	–	–
CC(C)(C)OC(=O)N1CCC(Oc2ccc(C(=O)O)cc2)CC1	2%	–	–	–	4%	12%	inhibition [7]: 7.8%
O=C(O)c1ccc(C=C2CCN(C(=O)C(c3ccccc3)c3ccccc3)CC2)cc1	26%	5.47	6.28	6.43	–	–	–
COc1cc(C(=O)O)ccc1C=C1CCN(C(=O)C(C2CCCCC2)C2CCCCC2)CC1	5%	–	6.89	–	55%	43%	–
O=C(O)c1ccc(OC2CCN(C(=O)C(c3ccccc3)c3ccccc3)CC2)cc1	–	–	–	–	62%	58%	pIC50 [8]: 5.89
O=C(O)c1ccc(C=C2CCN(C(=O)C(c3ccccc3)c3ccccc3)CC2)c(F)c1	2%	5.96	6.39	5.96	–	–	–
O=C(O)c1cccc(C=C2CCN(C(=O)C(C3CCCCC3)C3CCCCC3)CC2)c1	–	–	–	–	35%	25%	pIC50 [8]: 6.15
O=C(O)c1ccc(OC2CCN(C(=O)C34CC5CC(CC(C5)C3)C4)CC2)cc1	7%	–	6.37	–	18%	21%	–
O=C(O)c1ccc(C=C2CCN(C(=O)N(c3ccccc3)c3ccccc3)CC2)cc1	22%	6.27	6.08	6.16	–	–	–
CC(C)(C)NC(=O)C1CC[C@@]2(C)[C@@H]3CC[C@H]4NC(=O)C=C[C@]4(C)[C@H]3CC[C@]12C.CCC(=O)O[C@H]1CC[C@H]2[C@@H]3CCC4=CC(=O)CC[C@]4(C)[C@H]3CC[C@]12C (some centres not stated)	–	–	–	–	–	–	inhibition in vivo at 1 mg/kg (Rattus norvegicus [9]): 76%; Weight (Rattus norvegicus [10]): 20.5 (mg of prostate) (100g of body weight)-1
CCC(=O)O[C@H]1CC[C@H]2[C@@H]3CCC4=CC(=O)CC[C@]4(C)[C@H]3CC[C@]12C.O=C(O)c1ccc(C=C2CCN(C(=O)C(C3CCCCC3)C3CCCCC3)CC2)cc1	–	–	–	–	–	–	Weight (Rattus norvegicus [11]): 27.9 (mg of prostate) (100g of body weight)-1; inhibition in vivo at 11.3 mg/kg (Rattus norvegicus [12]): 36%; Weight (Rattus norvegicus [13]): 31.6 (mg of prostate) (100g of body weight)-1; inhibition in vivo at 11.3 mg/kg (Rattus norvegicus [14]): 49%
COc1cc(C(=O)O)ccc1C=C1CCN(C(=O)C23CC4CC(CC(C4)C2)C3)CC1	10%	–	5.92	–	52%	51%	–
COc1cc(C(=O)O)ccc1C=C1CCN(C(=O)C(c2ccccc2)c2ccccc2)CC1	8%	5.72	5.46	6.03	–	–	–
